Results on 58 molecules are retold here after ChEMBL document CHEMBL3228032, “Aryloxyalkyloxy- and aralkyloxy-4-hydroxy-3-nitrocoumarins which inhibit histamine release in the rat and also antagonize the effects of a slow reacting substance of anaphylaxis” (J Med Chem, 1979).

In the first assay the test system is Rattus norvegicus. Nature of the assay: Antiallergic activity against ip dosed passive peritoneal anaphylaxis rat model assessed as inhibition of histamine release in peritoneal fluid administered 30s prior to ovalbumin challenge measured per rat after 5 mins. Format: functional.
Details: not given
In a few lines:
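Rat anti-ovalbumin antiserum raised with Bordetella pertussis vaccine adjuvant; rats given 2 mL of 1:5 antiserum ip. 2 h later, Pontamine Sky Blue iv, then compound in 1 mL saline ip (saline controls), groups of 5–7, randomized. Challenge 30 s later ip with 5 mL Tyrode containing heparin 50 μg/mL and ovalbumin 0.4 mg/mL. Peritoneal fluid collected at 5 min for histamine. Dose reducing histamine to 50% of controls from log dose-response line, 95% confidence limits.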
Regarding `O=C([O-])c1cc(=O)c2c(OCC(O)COc3cccc4oc(C(=O)[O-])cc(=O)c34)cccc2o1.[Na+].[Na+]` [CROMOLYN SODIUM], the ED50 amounted to 5.2 nM.
For the molecule `CCCc1c(OCC(O)COc2ccc3c(O)c([N+](=O)[O-])c(=O)oc3c2CCC)ccc(C(C)=O)c1O` (stereo unspecified), the ED50 is 6.2 ×10⁻¹⁰ M.
Turning to `O=c1oc2cc(OCCCOc3ccccc3)ccc2c(O)c1[N+](=O)[O-]`, the ED50 is 2.1 nM.
With `CCCc1c(OCCCOc2ccc3c(O)c([N+](=O)[O-])c(=O)oc3c2)ccc(C(C)=O)c1O`, the ED50 worked out at 4.8 nM.
Consider `CCCc1ccccc1OCC(O)COc1ccc2c(O)c([N+](=O)[O-])c(=O)oc2c1` (stereo unspecified), for which the ED50 amounted to 1.1 nM.
As for `CCCc1c(OCC(O)COc2ccc3c(O)c([N+](=O)[O-])c(=O)oc3c2)ccc(C(C)=O)c1O` (stereo unspecified), the ED50 is 6.5 ×10⁻¹⁰ M.
Take `CCCc1c(OCC(O)COc2ccc3c(=O)cc(C(=O)O)oc3c2CCC)ccc(C(C)=O)c1O` (stereo unspecified) [FPL-55712]: the ED50 turned out to be 3.2 ×10⁻⁸ M.
Same read-out and setting: the same measure for `CCCc1cc(F)ccc1OCC(O)COc1ccc2c(O)c([N+](=O)[O-])c(=O)oc2c1` (stereo unspecified): 1.7 nM.
The same measure, in the same setting: next, `CCCc1c(OCC(O)COc2ccc3c(O)c([N+](=O)[O-])c(=O)oc3c2C)ccc(C(C)=O)c1O` (stereo unspecified): 2.4 nM.

In another assay the test system is Ileum. Nature of the assay: Antagonism of slow reacting substance of anaphylaxis-induced effect in guinea pig ileum. The class given is functional, tissue-based. The conditions noted are these: Cavia porcellus. In a few lines: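 SRS-A standard: heated supernatant of pooled rat peritoneal fluid taken 5 min after antigen challenge in passive peritoneal anaphylaxis. Assayed on isolated terminal guinea pig ileum in 4 mL Tyrode's with atropine 5 × 10⁻⁷ M and mepyramine maleate 10⁻⁶ M. Antagonist in water added 30 s before a submaximal SRS-A dose. At least three concentrations, more than one ileum. Bath concentration for 50% inhibition taken from log concentration-inhibition curve, by eye or best-fit line with 95% confidence limits.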
On to `O=c1oc2cc(OCCCOc3ccc4c(c3)CCCC4)ccc2c(O)c1[N+](=O)[O-]`, for which the IC50 (usually the midpoint of a concentration-inhibition curve) is above 2000 nM.
Still for that read-out and setting: the same measure for `O=C(O)c1ccc(OCCCOc2ccc3c(O)c([N+](=O)[O-])c(=O)oc3c2)cc1`: above 20000 nM; for `O=c1oc2cc(OCC(O)COc3ccccc3)ccc2c(O)c1[N+](=O)[O-]` (stereo unspecified): 12000 nM.
The molecule `O=c1oc2cccc(OCCCCOc3ccccc3)c2c(O)c1[N+](=O)[O-]` returned an IC50 above 10000 nM.
Same read-out and setting: next, `Cc1cc(OCCCOc2ccccc2)cc2oc(=O)c([N+](=O)[O-])c(O)c12`: 5200 nM; `CC(C)c1ccccc1OCC(O)COc1ccc2c(O)c([N+](=O)[O-])c(=O)oc2c1` (stereo unspecified): 160 nM; `N#Cc1ccc(OCCCOc2ccc3c(O)c([N+](=O)[O-])c(=O)oc3c2)cc1`: above 10000 nM.
As to `CCCc1c(OCC(O)COc2ccc3c(O)c([N+](=O)[O-])c(=O)oc3c2CCC)ccc(C(C)=O)c1O` (stereo unspecified), inhibition was half-maximal at 200 nM (IC50).
The same measure, in the same setting: next, `O=c1oc2ccc(OCCCc3ccccc3)cc2c(O)c1[N+](=O)[O-]`: 5500 nM.
In turn, `COc1ccc(OCCCOc2ccc3c(O)c([N+](=O)[O-])c(=O)oc3c2)cc1` came in with an IC50 above 4000 nM.
`O=c1oc2cc(OCCCCc3ccc(Cl)cc3)ccc2c(O)c1[N+](=O)[O-]` had an IC50 of 3800 nM.
`O=c1oc2cc(OCCc3ccccc3)ccc2c(O)c1[N+](=O)[O-]` gave an IC50 of 4400 nM.
The molecule `Cc1ccc(OCCCOc2ccc3c(O)c([N+](=O)[O-])c(=O)oc3c2)c([N+](=O)[O-])c1` came in with an IC50 above 10000 nM.
The molecule `O=c1oc2cc(OCCOc3ccccc3)ccc2c(O)c1[N+](=O)[O-]` came in with an IC50 above 10000 nM.
For the molecule `O=c1oc2cccc(OCCCc3ccccc3)c2c(O)c1[N+](=O)[O-]`, the IC50 was above 20000 nM.
In turn, `O=c1oc2cc(OCCCOc3ccccc3)ccc2c(O)c1[N+](=O)[O-]` showed a concentration for half-maximal inhibition (IC50) of 1600 nM. In other words, the single-digit micromolar range.
`O=c1oc2ccc(OCc3ccccc3)cc2c(O)c1[N+](=O)[O-]` yielded an IC50 of 22000 nM. Compared with the last molecule, the IC50 is about 14-fold higher.
On the same count and under the same terms, the same measure for `O=c1oc2cc(OCCCOc3ccc(Cl)cc3)ccc2c(O)c1[N+](=O)[O-]`: 4000 nM; for `O=C(O)c1ccc(OCC(O)COc2ccc3c(O)c([N+](=O)[O-])c(=O)oc3c2)cc1` (stereo unspecified): above 10000 nM; for `CCCc1c(OCC(O)COc2ccc3c(O)c([N+](=O)[O-])c(=O)oc3c2)ccc(C(=O)CC)c1O` (stereo unspecified): 150 nM.
`O=c1oc2ccc(OCCc3ccccc3)cc2c(O)c1[N+](=O)[O-]` gave an IC50 of 18000 nM.
The same measure, in the same setting: next, `O=c1oc2ccc(OCCCOc3ccccc3)cc2c(O)c1[N+](=O)[O-]`: 2300 nM; `Cc1ccccc1OCCCOc1ccc2c(O)c([N+](=O)[O-])c(=O)oc2c1`: 590 nM; `O=c1oc2c(OCCCOc3ccccc3)cccc2c(O)c1[N+](=O)[O-]`: above 20000 nM.
Still for that read-out and setting: next, `CC(=O)c1ccc(OCC(O)COc2ccc3c(O)c([N+](=O)[O-])c(=O)oc3c2)c(C)c1O` (stereo unspecified): 500 nM; `CC(=O)c1ccc(OCCCOc2ccc3c(O)c([N+](=O)[O-])c(=O)oc3c2)cc1O`: 2800 nM.
On to `O=c1oc2cc(OCCCOc3ccc(-c4ccccc4)cc3)ccc2c(O)c1[N+](=O)[O-]`, for which the IC50 was above 20000 nM.
The same measure, in the same setting: the same measure for `O=c1oc2cc(OCc3ccccc3)ccc2c(O)c1[N+](=O)[O-]`: 1500 nM; for `CC(=O)c1ccc(OCCCOc2ccc3c(O)c([N+](=O)[O-])c(=O)oc3c2)cc1`: 6100 nM; for `CCc1cc(C(C)=O)c(O)cc1OCC(O)COc1ccc2c(O)c([N+](=O)[O-])c(=O)oc2c1` (stereo unspecified): 3500 nM.
Same read-out and setting: next, `CCCc1c(OCCCOc2ccccc2)ccc2c(O)c([N+](=O)[O-])c(=O)oc12`: 540 nM; `O=c1oc2cccc(OCCCOc3ccccc3)c2c(O)c1[N+](=O)[O-]`: 18000 nM; `O=c1oc2cc(OCCCCCCOc3ccccc3)ccc2c(O)c1[N+](=O)[O-]`: above 20000 nM.
On the same count and under the same terms, the same measure for `CCCc1c(OCC(O)COc2ccc3c(O)c([N+](=O)[O-])c(=O)oc3c2CC)ccc(C(C)=O)c1O` (stereo unspecified): 50 nM; for `CCCc1c(OCCCOc2ccc3c(O)c([N+](=O)[O-])c(=O)oc3c2)ccc(C(C)=O)c1O`: 100 nM; for `Cc1cccc(OCCCOc2ccc3c(O)c([N+](=O)[O-])c(=O)oc3c2)c1`: 4400 nM.
Take `O=c1oc2cc(OCCCCCOc3ccccc3)ccc2c(O)c1[N+](=O)[O-]`: the IC50 amounted to 8400 nM.
On to `O=c1oc2ccc(OCCOc3ccccc3)cc2c(O)c1[N+](=O)[O-]`, for which 17000 nM corresponded to half-maximal inhibition (IC50).
As for `CCCc1ccccc1OCC(O)COc1ccc2c(O)c([N+](=O)[O-])c(=O)oc2c1` (stereo unspecified), the concentration for half-maximal inhibition (IC50) was determined as 110 nM.
Take `CCCc1c(OCC(O)COc2ccc3c(O)c([N+](=O)[O-])c(=O)oc3c2)ccc(C(C)=O)c1O` (stereo unspecified): the IC50 was found to be 80 nM.
In turn, `CCCc1c(OCC(O)COc2ccc3c(=O)cc(C(=O)O)oc3c2CCC)ccc(C(C)=O)c1O` (stereo unspecified) [FPL-55712] showed an IC50 of 170 nM.
The same measure, in the same setting: next, `O=c1oc2cc(OCCCOc3ccc(F)cc3)ccc2c(O)c1[N+](=O)[O-]`: 1000 nM.
The molecule `CCc1cc2c(O)c([N+](=O)[O-])c(=O)oc2cc1OCCCOc1ccccc1` returned an IC50 above 10000 nM.
With `COC(=O)c1ccc(OCCCOc2ccc3c(O)c([N+](=O)[O-])c(=O)oc3c2)cc1`, the IC50 was above 10000 nM.
On the same count and under the same terms, next, `O=c1oc2cc(OCCCCc3ccccc3)ccc2c(O)c1[N+](=O)[O-]`: 4500 nM.
With `Cc1ccc(CCCCOc2ccc3c(O)c([N+](=O)[O-])c(=O)oc3c2)cc1`, the midpoint of inhibition, the IC50, lay at 2500 nM. Against the preceding molecule, the IC50 is about 1.8-fold lower.
Same read-out and setting: the same measure for `O=c1oc2ccc(OCCCCCCOc3ccccc3)cc2c(O)c1[N+](=O)[O-]`: 780 nM; for `Cc1ccc(OCCCOc2ccc3c(O)c([N+](=O)[O-])c(=O)oc3c2)cc1`: 4500 nM; for `CCCc1cc(F)ccc1OCC(O)COc1ccc2c(O)c([N+](=O)[O-])c(=O)oc2c1` (stereo unspecified): 140 nM.
On the same count and under the same terms, next, `O=c1oc2cc(OCCCCOc3ccccc3)ccc2c(O)c1[N+](=O)[O-]`: 3600 nM; `O=c1oc2cc(OCCCc3ccccc3)ccc2c(O)c1[N+](=O)[O-]`: 7800 nM.
Same read-out and setting: next, `CC(=O)c1ccc(OCC(O)COc2ccc3c(O)c([N+](=O)[O-])c(=O)oc3c2)cc1O` (stereo unspecified): above 20000 nM.
For the molecule `O=c1oc2ccc(OCCCCCOc3ccccc3)cc2c(O)c1[N+](=O)[O-]`, the IC50 was found to be 2000 nM. This counts as single-digit micromolar.
Still for that read-out and setting: the same measure for `CCCc1c(OCC(O)COc2ccc3c(O)c([N+](=O)[O-])c(=O)oc3c2C)ccc(C(C)=O)c1O` (stereo unspecified): 25 nM; for `CCc1ccccc1OCC(O)COc1ccc2c(O)c([N+](=O)[O-])c(=O)oc2c1` (stereo unspecified): 2700 nM; for `CCCc1c(O)c(C(C)=O)cc([N+](=O)[O-])c1OCC(O)COc1ccc2c(O)c([N+](=O)[O-])c(=O)oc2c1C` (stereo unspecified): 1600 nM.
With `CCCc1cc(C(C)=O)ccc1OCC(O)COc1ccc2c(O)c([N+](=O)[O-])c(=O)oc2c1` (stereo unspecified), the IC50 amounted to 700 nM. This IC50 lies about 2.3-fold lower than the previous one.
